The source of these data is article PMC6634314 (Cell chemical biology, 2019).

In this test the test system is Calu-6-KRAS^Q61K. Briefly: proliferation assay. The test is classed as cell-based, Human. The settings on record: Calu-6-KRAS^Q61K cells (Fig. S2). In short, it runs like this:
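NSCLC lines were mycoplasma-tested and treated with various concentrations of test compound for 72 h. Cell viability was then measured by CellTiter-Glo luminescence.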

Consider `C=CC(=O)Nc1ccccc1Nc1nc(Nc2ccc(N3CCN(C)CC3)cc2)ncc1Cl` [SM1-71], for which the growth inhibitory effects entry was “strong growth inhibitory effects”.
